Experimental data taken from ChEMBL document CHEMBL1151472, “In vitro interactions between tacrolimus and azoles against Candida albicans determined by different methods” (2008).
In brackets after ≈: the same amount, converted by molar mass.

How the values were obtained:
Format in all cases: functional
[1] = tested on: Candida albicans; test: Antimicrobial activity against azole-resistant Candida albicans isolate CA10 assessed as growth at 16 ug/ml cotreated with 0.125 ug/ml calcineurin signaling inhibitor tacrolimus after 48 hrs by microdilution checkerboard technique relative to control; parameters: scale not given: the % may be the effect or the level left
In short: (§1)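 Checkerboard microdilution in MOPS-buffered RPMI 1640 (pH 7.0, 2% dextrose). Final ranges: azole 0.125–128 μg/ml (FLC) or 0.008–8 μg/ml (ITR, VRC), tacrolimus 0.002–0.125 μg/ml; solvent 1% in single-drug wells. Inoculum 2.5 × 10^3 CFU/ml, 35°C, 48 h. Growth % = background-subtracted OD492 of each well / drug-free well. Triplicate on different days.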

[2] = tested on: Candida albicans; test: Antimicrobial activity against azole-resistant Candida albicans isolate CA10 assessed as growth at 0.125 ug/ml cotreated with 0.063 ug/ml calcineurin signaling inhibitor Tacrolimus after 48 hrs by microdilution checkboard technique relative to control; parameters: scale not given: the % may be the effect or the level left; in short: as §1
[3] = tested on: Candida albicans; test: Antimicrobial activity against azole-resistant Candida albicans isolate CA10 after 48 hrs by broth microdilution method; settings: isolate CA10, 48 h
In short: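 Broth microdilution per CLSI M27-A2 in RPMI 1640 (pH 7.0, 2% dextrose, 0.165 M MOPS), final inoculum 2.5 × 10^3 CFU/ml; 35°C without shaking for 48 h. Read visually (0–5 scale) and by OD 492 nm; MIC80 = lowest concentration giving 80% drop in absorbance versus drug-free control. Triplicate.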

[4] = tested on: Candida albicans; test: Antimicrobial activity against azole-susceptible Candida albicans isolate CA5 after 48 hrs by broth microdilution method; settings: isolate CA5, 48 h
In short: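 CLSI M27-A2 broth microdilution was run in RPMI 1640 (pH 7.0, 2% dextrose, 0.165 M MOPS). Inoculum was 2.5 × 10^3 CFU/ml, incubated 35°C for 48 h without shaking. Plates were read visually (0–5 scale) and at OD 492 nm. MIC80 = lowest concentration giving an 80% absorbance decrease vs drug-free control. Triplicate.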

[5] = tested on: Candida albicans; test: Antimicrobial activity against azole-resistant Candida albicans isolate CA10 assessed as growth at 8 ug/ml co-treated with 0.004 ug/ml calcineurin signaling inhibitor tacrolimus after 48 hrs by microdilution checkboard technique relative to control; parameters: scale not given: the % may be the effect or the level left
In short: (§2)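 CA10 in RPMI 1640 with 2% dextrose and 0.165 M MOPS, pH 7.0. Checkerboard used twofold dilutions, with azole alone in row H and the drug-free growth control in well H1. Final inoculum was 2.5 × 10^3 CFU/ml, incubated 35°C for 48 h, with OD read at 492 nm. Growth % = background-subtracted well OD / drug-free well OD. Run in triplicate on different days.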

[6] = tested on: Candida albicans; test: Antimicrobial activity against azole-resistant Candida albicans isolate CA10 assessed as growth at 4 ug/ml co-treated with 0.031 ug/ml calcineurin signaling inhibitor tacrolimus after 48 hrs by microdilution checkboard technique relative to control; parameters: scale not given: the % may be the effect or the level left
In short: (§3)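 Checkerboard microdilution in RPMI 1640 (pH 7.0, 2% dextrose, 0.165 M MOPS). Azole dilutions run along columns and FK506 along rows, at 4× final concentration. Final inoculum 2.5 × 10^3 CFU/ml from Sabouraud-subcultured cells. Incubated 35°C for 48 h; OD read at 492 nm. Background from microorganism-free plates subtracted. Growth % = well OD / drug-free well OD. Triplicate on different days, values averaged.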

[7] = tested on: Candida albicans; test: Antimicrobial activity against azole-resistant Candida albicans isolate CA10 co-treated with calcineurin signaling inhibitor tacrolimus after 48 hrs by microdilution checkerboard technique; settings: isolate CA10, 48 h
In short: (§4)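 Checkerboard microdilution in MOPS-buffered RPMI 1640 (pH 7.0, 2% dextrose) with 2.5 × 10^3 CFU/ml for 48 h at 35°C. Final FK506 was 0.002–0.125 μg/ml. Azole finals were FLC 0.125–128 μg/ml, and ITR and VRC 0.008–8 μg/ml. MIC80 is an 80% OD492 decrease vs drug-free control. Interaction was scored by FICI (synergy ≤0.5, antagonism >4) and by ΔE from triplicates.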

[8] = tested on: Candida albicans; test: Antimicrobial activity against azole-resistant Candida albicans isolate CA10 assessed as growth at 0.008 ug/ml after 48 hrs by microdilution checkerboard technique relative to control; in short: as §1
[9] = tested on: Candida albicans; test: Antimicrobial activity against azole-resistant Candida albicans isolate CA10 assessed as growth at 0.5 ug/ml cotreated with 0.002 ug/ml calcineurin signaling inhibitor tacrolimus after 48 hrs by microdilution checkerboard technique relative to control; parameters: scale not given: the % may be the effect or the level left; in short: as §1
[10] = tested on: Candida albicans; test: Antimicrobial activity against azole-resistant Candida albicans isolate CA10 assessed as growth at 1 ug/ml cotreated with 0.002 ug/ml calcineurin signaling inhibitor tacrolimus after 48 hrs by microdilution checkerboard technique relative to control; parameters: scale not given: the % may be the effect or the level left; in short: as §1
[11] = tested on: Candida albicans; test: Antimicrobial activity against azole-resistant Candida albicans isolate CA10 assessed as growth at 32 ug/ml co-treated with 0.004 ug/ml calcineurin signaling inhibitor tacrolimus after 48 hrs by microdilution checkboard technique relative to control; parameters: scale not given: the % may be the effect or the level left; in short: as §1
[12] = tested on: Candida albicans; test: Antimicrobial activity against azole-resistant Candida albicans isolate CA10 assessed as growth at 4 ug/ml cotreated with 0.002 ug/ml calcineurin signaling inhibitor tacrolimus after 48 hrs by microdilution checkerboard technique relative to control; parameters: scale not given: the % may be the effect or the level left; in short: as §2
[13] = tested on: Candida albicans; test: Antimicrobial activity against azole-resistant Candida albicans isolate CA10 assessed as growth at 16 ug/ml co-treated with 0.004 ug/ml calcineurin signaling inhibitor tacrolimus after 48 hrs by microdilution checkboard technique relative to control; parameters: scale not given: the % may be the effect or the level left; in short: as §1
[14] = tested on: Candida albicans; test: Antimicrobial activity against azole-resistant Candida albicans isolate CA10 assessed as growth at 1 ug/ml cotreated with 0.016 ug/ml calcineurin signaling inhibitor tacrolimus after 48 hrs by microdilution checkerboard technique relative to control; parameters: scale not given: the % may be the effect or the level left; in short: as §1
[15] = tested on: Candida albicans; test: Antimicrobial activity against azole-resistant Candida albicans isolate CA10 assessed as growth at 32 ug/ml cotreated with 0.016 ug/ml calcineurin signaling inhibitor Tacrolimus after 48 hrs by microdilution checkboard technique relative to control; parameters: scale not given: the % may be the effect or the level left; in short: as §2
[16] = tested on: Candida albicans; test: Antimicrobial activity against azole-resistant Candida albicans isolate CA10 assessed as growth at 4 ug/ml cotreated with 0.063 ug/ml calcineurin signaling inhibitor Tacrolimus after 48 hrs by microdilution checkboard technique relative to control; parameters: scale not given: the % may be the effect or the level left; in short: as §2
[17] = tested on: Candida albicans; test: Antimicrobial activity against azole-resistant Candida albicans isolate CA10 assessed as growth at 128 ug/ml cotreated with 0.004 ug/ml calcineurin signaling inhibitor Tacrolimus after 48 hrs by microdilution checkboard technique relative to control; parameters: scale not given: the % may be the effect or the level left; in short: as §1
[18] = tested on: Candida albicans; test: Antimicrobial activity against azole-resistant Candida albicans isolate CA10 assessed as growth at 4 ug/ml after 48 hrs by microdilution checkerboard technique relative to control; in short: as §2
[19] = tested on: Candida albicans; test: Antimicrobial activity against azole-susceptible Candida albicans isolate CA12 co-treated with calcineurin signaling inhibitor tacrolimus after 48 hrs by microdilution checkerboard technique; settings: isolate CA12, 48 h; in short: as §4
[20] = tested on: Candida albicans; test: Antimicrobial activity against azole-resistant Candida albicans isolate CA10 assessed as growth at 8 ug/ml co-treated with 0.008 ug/ml calcineurin signaling inhibitor tacrolimus after 48 hrs by microdilution checkboard technique relative to control; parameters: scale not given: the % may be the effect or the level left; in short: as §2
[21] = tested on: Candida albicans; test: Antimicrobial activity against azole-resistant Candida albicans isolate CA10 assessed as growth at 0.125 ug/ml co-treated with 0.031 ug/ml calcineurin signaling inhibitor tacrolimus after 48 hrs by microdilution checkboard technique relative to control; parameters: scale not given: the % may be the effect or the level left; in short: as §3

OC(Cn1cncn1)(Cn1cncn1)c1ccc(F)cc1F [FLUCONAZOLE]
Activity [1]: 3% | Activity [2]: 27% | MIC [3]: 256 µg/mL (≈ 836 µM) | MIC [4]: 0.25 µg/mL (≈ 0.816 µM) | Activity [5]: 34% | Activity [6]: 16% | MIC [7]: 0.25 µg/mL | Activity [8]: 96% | Activity [9]: 55% | Activity [10]: 50% | Activity [11]: 30% | Activity [12]: 44% | Activity [13]: 35% | Activity [14]: 24% | Activity [15]: 18% | Activity [16]: 13% | Activity [17]: 45% | Activity [18]: 53% | MIC [19]: 2 µg/mL | Activity [20]: 28% | Activity [21]: 36%
